From ChEMBL document CHEMBL2034860, “Cytotoxic heterocyclic triterpenoids derived from betulin and betulinic acid” (Bioorg Med Chem, 2012)

What was measured:
CCRF-CEM [1] = experiment: Cytotoxicity against human CCRF-CEM cells after 72 hrs by MTT assay; format: functional, cell-based
[2] = Solubility of the compound in water based media; format: physicochemical; conditions: buffer
[3] = Therapeutic index, ratio of IC50 for human BJ cells to IC50 for human K562 cells; format: cell-based; conditions: BJ cells versus K562 cells, read-out: Ratio IC50
[4] = Therapeutic index, ratio of IC50 for human BJ cells to IC50 for human CCRF-CEM cells; format: cell-based; conditions: BJ cells versus CCRF-CEM cells, read-out: Ratio IC50
CCRF-CEM [5] = experiment: Cytotoxicity against human daunorubicine resistant CEM cells after 72 hrs by MTT assay; format: functional, cell-based
Method in brief: (§1)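 Cells seeded at 2500–30,000 per well according to cell type and pre-incubated 24 h at 37 °C, 5% CO2. Four-fold dilutions of compounds dissolved in 10% DMSO were added at time zero, in quadruplicate, then incubated 72 h. MTT was added for a further 1–4 h and formazan dissolved in 10% aq SDS (pH 5.5) overnight at 37 °C. OD was read at 540 nm. Survival was taken as % of mean control OD, and IC50 was read from dose-response curves.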

A549 = experiment: Cytotoxicity against human A549 cells after 72 hrs by MTT assay; format: functional, cell-based; conditions: A549, 72 h; method in brief: as §1
K562 [6] = experiment: Cytotoxicity against human K562 cells after 72 hrs by MTT assay; format: functional, cell-based; conditions: K562, 72 h; method in brief: as §1
K562 [7] = experiment: Cytotoxicity against human paclitaxel resistant K562 cells after 72 hrs by MTT assay; format: functional, cell-based; conditions: K562, 72 h; method in brief: as §1
HCT-116 [8] = experiment: Cytotoxicity against human HCT116 cells after 72 hrs by MTT assay; format: functional, cell-based; conditions: HCT-116, 72 h; method in brief: as §1
HCT-116 [9] = experiment: Cytotoxicity against human p53-deficient HCT116 cells after 72 hrs by MTT assay; format: functional, cell-based; conditions: HCT-116, 72 h; method in brief: as §1
BJ = experiment: Cytotoxicity against human BJ cells after 72 hrs by MTT assay; format: cell-based; method in brief: as §1
MRC5 = experiment: Cytotoxicity against human MRC5 cells after 72 hrs by MTT assay; format: cell-based; conditions: MRC5, 72 h; method in brief: as §1
[10] = Therapeutic index, ratio of IC50 for human BJ cells to IC50 for paclitaxel-resistant human K562 cells; format: cell-based; conditions: BJ cells versus paclitaxel-resistant K562 cells, read-out: Ratio IC50
[11] = Therapeutic index, ratio of IC50 for human MRC5 cells to IC50 for human CCRF-CEM cells; format: cell-based; conditions: MRC5 cells versus CCRF-CEM cells, read-out: Ratio IC50

## CC(C)[C@@H]1CC[C@]2(C(=O)O)CC[C@]3(C)[C@H](CC[C@@H]4[C@@]5(C)Cc6sc(Br)nc6C(C)(C)[C@@H]5CC[C@]43C)[C@@H]12
CCRF-CEM [1]
  IC50: 11 µM
[2]
  solubility: Insoluble

## C=C(C)[C@@H]1CC[C@]2(C(=O)O)CC[C@]3(C)[C@H](CC[C@@H]4[C@@]5(C)Cc6c(n[nH]c6O)C(C)(C)C5CC[C@]43C)[C@@H]12 (single isomer, unassigned)
CCRF-CEM [1]
  IC50: 22 µM
[2]
  solubility: Insoluble

## CC1(C)CC[C@]23CC[C@]4(C)[C@H](CC[C@@H]5[C@@]6(C)Cc7cnn(-c8ccccc8)c7C(C)(C)[C@@H]6CC[C@]54C)[C@H]2[C@H]1OC3
CCRF-CEM [1]
  IC50: 250 µM
[2]
  solubility: Insoluble

## CC1(C)CC[C@]23CC[C@]4(C)[C@H](CC[C@@H]5[C@@]6(C)Cc7c[nH]nc7C(C)(C)[C@@H]6CC[C@]54C)[C@H]2[C@H]1OC3
CCRF-CEM [1]
  IC50: 210 µM
[2]
  solubility: Insoluble

## C=C(C)[C@@H]1CC[C@]2(C(=O)O)CC[C@]3(C)[C@H](CC[C@@H]4[C@@]5(C)Cc6cnn(-c7ccccc7)c6C(C)(C)[C@@H]5CC[C@]43C)[C@@H]12
CCRF-CEM [1]
  IC50: 31 µM
[2]
  solubility: Insoluble

## CC1(C)CC[C@]23CC[C@]4(C)[C@H](CC[C@@H]5[C@@]6(C)Cc7cnoc7C(C)(C)[C@@H]6CC[C@]54C)[C@H]2[C@H]1OC3
CCRF-CEM [1]
  IC50: > 250 µM
[2]
  solubility: Insoluble

## CC1(C)CC[C@]23CC[C@]4(C)[C@H](CC[C@@H]5[C@@]6(C)CC(Br)(Br)C(=O)C(C)(C)[C@@H]6CC[C@]54C)[C@H]2[C@H]1OC3
CCRF-CEM [1]
  IC50: > 250 µM

## C=C(C)[C@@H]1CC[C@]2(C(=O)O)CC[C@]3(C)[C@H](CC[C@@H]4[C@@]5(C)CC(C(=O)OCC)=C(O)C(C)(C)[C@@H]5CC[C@]43C)[C@@H]12
CCRF-CEM [1]
  IC50: 161 µM

## CC(C)[C@@H]1CC[C@]2(C(=O)O)CC[C@]3(C)[C@H](CC[C@@H]4[C@@]5(C)CC(Br)(Br)C(=O)C(C)(C)[C@@H]5CC[C@]43C)[C@@H]12
[3]
  selectivity ratio: > 10
[4]
  selectivity ratio: > 10
CCRF-CEM [1]
  IC50: 1 µM
CCRF-CEM [5]
  IC50: 7 µM
A549
  IC50: 8.4 µM
K562 [6]
  IC50: 0.9 µM
K562 [7]
  IC50: 1.1 µM
HCT-116 [8]
  IC50: 2.4 µM
HCT-116 [9]
  IC50: 2.6 µM
BJ
  IC50: 13.3 µM
MRC5
  IC50: 8 µM
[10]
  selectivity ratio: > 10
[11]
  selectivity ratio: 8

## CC(C)[C@@H]1CC[C@]2(C(=O)O)CC[C@]3(C)[C@H](CC[C@@H]4[C@@]5(C)Cc6c(n[nH]c6O)C(C)(C)[C@@H]5CC[C@]43C)[C@@H]12
CCRF-CEM [1]
  IC50: 123 µM
[2]
  solubility: Insoluble

## CCOC(=O)C1=C(O)C(C)(C)[C@@H]2CC[C@]3(C)[C@H](CC[C@@H]4[C@H]5[C@H]6OC[C@@]5(CCC6(C)C)CC[C@]43C)[C@@]2(C)C1
CCRF-CEM [1]
  IC50: > 250 µM

## CC(C)[C@@H]1CC[C@]2(C(=O)O)CC[C@]3(C)[C@H](CC[C@@H]4[C@@]5(C)CCC(=O)C(C)(C)[C@@H]5CC[C@]43C)[C@@H]12 [DIHYDROBETULONIC ACID]
CCRF-CEM [1]
  IC50: 4 µM
CCRF-CEM [5]
  IC50: 9.4 µM
A549
  IC50: 5.9 µM
K562 [6]
  IC50: 2.5 µM
K562 [7]
  IC50: 4 µM
HCT-116 [8]
  IC50: 4.1 µM
HCT-116 [9]
  IC50: 6.1 µM
BJ
  IC50: 22.6 µM
MRC5
  IC50: 11.7 µM

## CC(C)[C@@H]1CC[C@]2(C(=O)O)CC[C@]3(C)[C@H](CC[C@@H]4[C@@]5(C)Cc6cnn(-c7ccccc7)c6C(C)(C)[C@@H]5CC[C@]43C)[C@@H]12
CCRF-CEM [1]
  IC50: 45 µM
[2]
  solubility: Insoluble

## CC1(C)CC[C@]23CC[C@]4(C)[C@H](CC[C@@H]5[C@@]6(C)Cc7conc7C(C)(C)[C@@H]6CC[C@]54C)[C@H]2[C@H]1OC3
CCRF-CEM [1]
  IC50: > 250 µM
[2]
  solubility: Insoluble

## CC1(C)CC[C@]23CC[C@]4(C)[C@H](CC[C@@H]5[C@@]6(C)Cc7sc(Br)nc7C(C)(C)[C@@H]6CC[C@]54C)[C@H]2[C@H]1OC3
CCRF-CEM [1]
  IC50: 150 µM
[2]
  solubility: Insoluble

## CC1(C)CC[C@]23CC[C@]4(C)[C@H](CC[C@@H]5[C@@]6(C)C=C(N7CCOCC7)C(=O)C(C)(C)[C@@H]6CC[C@]54C)[C@H]2[C@H]1OC3
CCRF-CEM [1]
  IC50: 226 µM

## CC(C)[C@@H]1CC[C@]2(C(=O)O)CC[C@]3(C)[C@H](CC[C@@H]4[C@@]5(C)CC(Br)C(=O)C(C)(C)[C@@H]5CC[C@]43C)[C@@H]12 (mixture of isomers)
[3]
  selectivity ratio: > 10
[4]
  selectivity ratio: > 10
CCRF-CEM [1]
  IC50: 1 µM
CCRF-CEM [5]
  IC50: 11.4 µM
A549
  IC50: 11.9 µM
K562 [6]
  IC50: 1.6 µM
K562 [7]
  IC50: 1.7 µM
HCT-116 [8]
  IC50: 4.3 µM
HCT-116 [9]
  IC50: 4.1 µM
BJ
  IC50: 17.8 µM
MRC5
  IC50: 14.6 µM
[10]
  selectivity ratio: > 10
[11]
  selectivity ratio: > 10

## C=C(C)[C@@H]1CC[C@]2(C(=O)O)CC[C@]3(C)[C@H](CC[C@@H]4[C@@]5(C)Cc6c[nH]nc6C(C)(C)[C@@H]5CC[C@]43C)[C@@H]12
CCRF-CEM [1]
  IC50: 3 µM
CCRF-CEM [5]
  IC50: 10.4 µM
A549
  IC50: 5.2 µM
K562 [6]
  IC50: 2.6 µM
K562 [7]
  IC50: 3 µM
HCT-116 [8]
  IC50: 4.5 µM
HCT-116 [9]
  IC50: 3.3 µM
BJ
  IC50: 35.8 µM
MRC5
  IC50: 14.1 µM
[2]
  solubility: Insoluble

## CC1(C)CC[C@]23CC[C@]4(C)[C@H](CC[C@@H]5[C@@]6(C)CC(Br)C(=O)C(C)(C)[C@@H]6CC[C@]54C)[C@H]2[C@H]1OC3 (mixture of isomers)
CCRF-CEM [1]
  IC50: > 250 µM

## C=C(C)[C@@H]1CC[C@]2(C(=O)O)CC[C@]3(C)[C@H](CC[C@@H]4[C@@]5(C)C/C(=C/O)C(=O)C(C)(C)[C@@H]5CC[C@]43C)[C@@H]12
[3]
  selectivity ratio: 6.6
[4]
  selectivity ratio: > 10
CCRF-CEM [1]
  IC50: 4 µM
CCRF-CEM [5]
  IC50: 29.6 µM
A549
  IC50: 17.6 µM
K562 [6]
  IC50: 8.4 µM
K562 [7]
  IC50: 12.7 µM
HCT-116 [8]
  IC50: 12.1 µM
HCT-116 [9]
  IC50: 13.7 µM
BJ
  IC50: 55.5 µM
MRC5
  IC50: 29.9 µM
[10]
  selectivity ratio: 4.4
[11]
  selectivity ratio: 8.5

## CC(C)[C@@H]1CC[C@]2(C(=O)O)CC[C@]3(C)[C@H](CC[C@@H]4[C@@]5(C)Cc6c[nH]nc6C(C)(C)[C@@H]5CC[C@]43C)[C@@H]12
CCRF-CEM [1]
  IC50: 3 µM
CCRF-CEM [5]
  IC50: 8.2 µM
A549
  IC50: 3.6 µM
K562 [6]
  IC50: 3.5 µM
K562 [7]
  IC50: 2.7 µM
HCT-116 [8]
  IC50: 3.9 µM
HCT-116 [9]
  IC50: 2.8 µM
BJ
  IC50: 22.4 µM
MRC5
  IC50: 13.4 µM
[2]
  solubility: Insoluble

## CC(C)[C@@H]1CC[C@]2(C(=O)O)CC[C@]3(C)[C@H](CC[C@@H]4[C@@]5(C)Cc6sc(N)nc6C(C)(C)[C@@H]5CC[C@]43C)[C@@H]12
CCRF-CEM [1]
  IC50: 3 µM
CCRF-CEM [5]
  IC50: 11.2 µM
A549
  IC50: 7 µM
K562 [6]
  IC50: 4.8 µM
K562 [7]
  IC50: 6.9 µM
HCT-116 [8]
  IC50: 5.1 µM
HCT-116 [9]
  IC50: 4.3 µM
BJ
  IC50: 24.9 µM
MRC5
  IC50: 15.7 µM
[2]
  solubility: Insoluble

## CC1(C)CC[C@]23CC[C@]4(C)[C@H](CC[C@@H]5[C@@]6(C)Cc7sc(N)nc7C(C)(C)[C@@H]6CC[C@]54C)[C@H]2[C@H]1OC3
CCRF-CEM [1]
  IC50: 85 µM
[2]
  solubility: Insoluble

## CC1(C)CC[C@]23CC[C@]4(C)[C@H](CC[C@@H]5[C@@]6(C)C=C(O)C(=O)C(C)(C)[C@@H]6CC[C@]54C)[C@H]2[C@H]1OC3
CCRF-CEM [1]
  IC50: 25 µM

## CCOC(=O)C1=C(O)C(C)(C)[C@@H]2CC[C@]3(C)[C@H](CC[C@@H]4[C@H]5[C@H](C(C)C)CC[C@]5(C(=O)O)CC[C@]43C)[C@@]2(C)C1
CCRF-CEM [1]
  IC50: 142 µM

## CC1(C)CC[C@]23CC[C@]4(C)[C@H](CC[C@@H]5[C@@]6(C)C/C(=C/O)C(=O)C(C)(C)[C@@H]6CC[C@]54C)[C@H]2[C@H]1OC3
CCRF-CEM [1]
  IC50: > 250 µM

## CC(C)[C@@H]1CC[C@]2(C(=O)O)CC[C@]3(C)[C@H](CC[C@@H]4[C@@]5(C)C/C(=C/O)C(=O)C(C)(C)[C@@H]5CC[C@]43C)[C@@H]12
CCRF-CEM [1]
  IC50: 61 µM

## CC1(C)CC[C@]23CC[C@]4(C)[C@H](CC[C@@H]5[C@@]6(C)Cc7c(n[nH]c7O)C(C)(C)[C@@H]6CC[C@]54C)[C@H]2[C@H]1OC3
CCRF-CEM [1]
  IC50: 33 µM
[2]
  solubility: Insoluble
